Experimental data from ChEMBL document CHEMBL1212938, “Inhibition of mycobacterial replication by pyrimidines possessing various C-5 functionalities and related 2'-deoxynucleoside analogues using in vitro and in vivo models” (J Med Chem, 2010).
Converted amounts (≈) assume the structure as drawn.

What was measured:
[1] = test system: Mycobacterium tuberculosis; assay: Antitubercular activity against Mycobacterium bovis BCG after 6 days by microplate alamar blue assay; assay type: functional; settings: variant bovis BCG, 144 h
How it was run: (§1)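 MABA run in 7H9GC medium, with drug diluted from DMSO stocks made at 100× the highest final concentration. Final levels were 100, 50, 10, 5, 2.5 and 1 μg/mL in triplicate, and the experiment was done three times. Inoculum was 2.5 × 10⁵ CFU/mL final. Alamar Blue plus Tween-80 was added once bacteria-only control wells turned pink, from day 6 on, and plates were read visually and by fluorescence after 24 h. Visual MIC is the lowest concentration preventing the blue-to-pink change. Mean percent inhibition was taken relative to bacteria-only and medium-only wells.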

[2] = test system: Mycobacterium tuberculosis; assay: Antitubercular activity against Mycobacterium bovis BCG at 10 ug/ml after 6 days by microplate alamar blue assay; assay type: functional; settings: variant bovis BCG, 144 h; how it was run: as §1
[3] = test system: Mycobacterium tuberculosis; assay: Antitubercular activity against Mycobacterium bovis BCG at 50 ug/ml after 6 days by microplate alamar blue assay; assay type: functional; settings: variant bovis BCG, 144 h; how it was run: as §1
[4] = test system: Mycobacterium tuberculosis; assay: Antitubercular activity against Mycobacterium bovis BCG at 100 ug/ml after 6 days by microplate alamar blue assay; assay type: functional; settings: variant bovis BCG, 144 h; how it was run: as §1
[5] = test system: Mycobacterium tuberculosis; assay: Antitubercular activity against Mycobacterium bovis BCG at 1 to 5 ug/ml after 6 days by microplate alamar blue assay; assay type: functional, variant bovis BCG; how it was run: as §1
[6] = test system: Mycobacterium tuberculosis; assay: Antitubercular activity against Mycobacterium bovis BCG at 0.5 to 1 ug/ml after 6 days by microplate alamar blue assay; assay type: functional, variant bovis BCG; how it was run: as §1
[7] = test system: Mycobacterium tuberculosis; assay: Antitubercular activity against Mycobacterium bovis BCG at 1 ug/ml after 6 days by microplate alamar blue assay; assay type: functional; settings: variant bovis BCG, 144 h; how it was run: as §1
[8] = test system: Mycobacterium tuberculosis; assay: Antitubercular activity against Mycobacterium bovis BCG at 5 ug/ml after 6 days by microplate alamar blue assay; assay type: functional; settings: variant bovis BCG, 144 h; how it was run: as §1

Row | SMILES | MIC50 [1] [µg/mL] | inhibition at 10 µg/mL [2] [%] | inhibition at 50 µg/mL [3] [%] | inhibition at 100 µg/mL [4] [%] | inhibition (INH) [5] [%] | inhibition (INH) [6] [%] | inhibition at 1 µg/mL [7] [%] | inhibition at 5 µg/mL [8] [%]
1 | CCCCCc1ccc(C#Cc2c[nH]c(=O)[nH]c2=O)cc1 | 1 (≈ 3.54 µM) | 60 | 60 | 90 | 50 |  |  | 
2 | C(C#Cc1ccccn1)#Cc1ccccn1 | < 0.5 | 100 | 100 | 100 |  | 80 |  | 
3 | CCCCCc1cc2c[nH]c(=O)nc2o1 | 100 (≈ 485 µM) |  |  |  |  |  |  | 
4 | Nc1nc(=O)n([C@H]2C[C@H](O)[C@@H](CO)O2)cc1C#Cc1ccccn1 | 1 (≈ 3.05 µM) | 80 | 90 | 90 | 50 |  |  | 
5 | NNC(=O)c1ccncc1 [ISONIAZID] | < 1 |  |  |  |  |  | 100 | 
6 | CCCc1ccc(C#Cc2c[nH]c(=O)[nH]c2=O)cc1 | 1 (≈ 3.93 µM) | 70 | 70 | 100 | 50 |  |  | 
7 | O=c1[nH]cc(C#Cc2ccccc2)c(=O)[nH]1 | ≥ 10 | 40 | 90 | 90 |  |  |  | 
8 | N[C@@H]1CONC1=O [CYCLOSERINE] | 5 (≈ 49 µM) | 71 |  |  |  |  |  | 50
9 | O=c1[nH]cc(C#Cc2ccccn2)c(=O)[nH]1 | < 5 | 75 | 75 | 90 |  |  |  | 60
10 | CCCc1cc2c[nH]c(=O)nc2o1 | 10 (≈ 56.1 µM) | 50 | 50 | 90 |  |  |  | 
11 | O=c1[nH]c(=O)n([C@H]2C[C@H](O)[C@@H](CO)O2)cc1C#Cc1ccccn1 | 1 (≈ 3.04 µM) | 80 | 90 | 50 | 50 |  |  | 
12 | CO[C@H]1/C=C/O[C@@]2(C)Oc3c(C)c(O)c4c(O)c(c(/C=N/N5CCN(C)CC5)c(O)c4c3C2=O)NC(=O)/C(C)=C\C=C\[C@H](C)[C@H](O)[C@@H](C)[C@@H](O)[C@@H](C)[C@H](OC(C)=O)[C@@H]1C [RIFAMPIN] | < 1 |  |  |  |  |  | 100 | 
